Assay results as given in ChEMBL document CHEMBL5058577, “EUbOPEN Chemogenomics Library 2 (Multiplex)” (2022).

Tested on: HEK-293T
Test: Multiplex assay against HEK293T
Format: toxicity, cell-based
Conditions: human
Method in brief: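 Compound was added to live cells that had been stained at seeding with Hoechst33342, BioTracker Green Microtubule Cytoskeleton Dye, MitoTracker Red and Annexin V Alexa Fluor 680, and imaging followed on a CQ1 microscope at 37°C and 5% CO2. CellPathfinder machine-learning gating divided cells into Hoechst high-intensity objects or normal cells, normal cells into healthy, pyknosed or fragmented nuclei, and pyknosed cells into mitotic or apoptotic. Tubulin, mitochondrial-mass and membrane-permeability phenotypes are per cents of healthy-nucleus cells.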

[1] = 12 h, 1 µM, compound concentration 1 uM, replicate 1
[2] = 12 h, 1 µM, compound concentration 1 uM, replicate 2
[3] = 12 h, 10 µM, compound concentration 10 uM, replicate 1
[4] = 12 h, 10 µM, compound concentration 10 uM, replicate 2
[5] = 24 h, 1 µM, compound concentration 1 uM, replicate 1
[6] = 24 h, 1 µM, compound concentration 1 uM, replicate 2
[7] = 24 h, 10 µM, compound concentration 10 uM, replicate 1
[8] = 24 h, 10 µM, compound concentration 10 uM, replicate 2
[9] = 48 h, 1 µM, compound concentration 1 uM, replicate 1
[10] = 48 h, 1 µM, compound concentration 1 uM, replicate 2
[11] = 48 h, 10 µM, compound concentration 10 uM, replicate 1
[12] = 48 h, 10 µM, compound concentration 10 uM, replicate 2

Compound: CN[C@@H](C)C(=O)N[C@H](C(=O)N1CCC[C@H]1C(=O)Nc1snnc1-c1ccccc1)C1CCCCC1 [GDC-0152]
- Population Apoptotic (%) [1]: 31%
- Population Fragmented Nuclei (%) [1]: 5%
- Population Healthy Nuclei (%) [1]: 78%
- Population Hoechst High Intensity Objects (%) [1]: 5%
- Population Membrane Permeable-Phenotype (%) [1]: 0%
- Population Mitochondria Different-Phenotype (%) [1]: 41%
- Population Mitotic Cells (%) [1]: 68%
- Population Normal (%) [1]: 94%
- Population Pyknosed Nuclei (%) [1]: 15%
- Population Tubulin-Different-Phenotype (%) [1]: 35%
- Total Cell Count [1]: 444
- Population Apoptotic (%) [2]: 60%
- Population Healthy Nuclei (%) [2]: 79%
- Population Hoechst High Intensity Objects (%) [2]: 7%
- Population Mitochondria Different-Phenotype (%) [2]: 62%
- Population Mitotic Cells (%) [2]: 39%
- Population Normal (%) [2]: 92%
- Population Pyknosed Nuclei (%) [2]: 14%
- Population Tubulin-Different-Phenotype (%) [2]: 26%
- Total Cell Count [2]: 314
- Population Apoptotic (%) [3]: 50%
- Population Fragmented Nuclei (%) [3]: 6%
- Population Healthy Nuclei (%) [3]: 73%
- Population Hoechst High Intensity Objects (%) [3]: 13%
- Population Membrane Permeable-Phenotype (%) [3]: 0%
- Population Mitochondria Different-Phenotype (%) [3]: 78%
- Population Mitotic Cells (%) [3]: 49%
- Population Normal (%) [3]: 86%
- Population Pyknosed Nuclei (%) [3]: 20%
- Population Tubulin-Different-Phenotype (%) [3]: 78%
- Total Cell Count [3]: 362
- Population Apoptotic (%) [4]: 72%
- Population Fragmented Nuclei (%) [4]: 7%
- Population Hoechst High Intensity Objects (%) [4]: 20%
- Population Mitochondria Different-Phenotype (%) [4]: 89%
- Population Mitotic Cells (%) [4]: 28%
- Population Normal (%) [4]: 80%
- Population Pyknosed Nuclei (%) [4]: 18%
- Population Tubulin-Different-Phenotype (%) [4]: 72%
- Total Cell Count [4]: 330
- Population Apoptotic (%) [5]: 30%
- Population Fragmented Nuclei (%) [5]: 8%
- Population Healthy Nuclei (%) [5]: 80%
- Population Hoechst High Intensity Objects (%) [5]: 4%
- Population Membrane Permeable-Phenotype (%) [5]: 1%
- Population Mitochondria Different-Phenotype (%) [5]: 28%
- Population Mitotic Cells (%) [5]: 69%
- Population Normal (%) [5]: 95%
- Population Pyknosed Nuclei (%) [5]: 10%
- Population Tubulin-Different-Phenotype (%) [5]: 23%
- Total Cell Count [5]: 601
- Population Apoptotic (%) [6]: 38%
- Population Fragmented Nuclei (%) [6]: 5%
- Population Healthy Nuclei (%) [6]: 82%
- Population Hoechst High Intensity Objects (%) [6]: 6%
- Population Membrane Permeable-Phenotype (%) [6]: 0%
- Population Mitochondria Different-Phenotype (%) [6]: 53%
- Population Mitotic Cells (%) [6]: 61%
- Population Normal (%) [6]: 93%
- Population Pyknosed Nuclei (%) [6]: 12%
- Population Tubulin-Different-Phenotype (%) [6]: 22%
- Total Cell Count [6]: 387
- Population Apoptotic (%) [7]: 45%
- Population Fragmented Nuclei (%) [7]: 10%
- Population Healthy Nuclei (%) [7]: 71%
- Population Hoechst High Intensity Objects (%) [7]: 7%
- Population Membrane Permeable-Phenotype (%) [7]: 0%
- Population Mitochondria Different-Phenotype (%) [7]: 74%
- Population Mitotic Cells (%) [7]: 54%
- Population Normal (%) [7]: 92%
- Population Pyknosed Nuclei (%) [7]: 17%
- Population Tubulin-Different-Phenotype (%) [7]: 69%
- Total Cell Count [7]: 454
- Population Apoptotic (%) [8]: 60%
- Population Fragmented Nuclei (%) [8]: 12%
- Population Healthy Nuclei (%) [8]: 68%
- Population Hoechst High Intensity Objects (%) [8]: 21%
- Population Mitochondria Different-Phenotype (%) [8]: 80%
- Population Mitotic Cells (%) [8]: 40%
- Population Normal (%) [8]: 78%
- Population Pyknosed Nuclei (%) [8]: 19%
- Population Tubulin-Different-Phenotype (%) [8]: 58%
- Total Cell Count [8]: 400
- Population Apoptotic (%) [9]: 31%
- Population Fragmented Nuclei (%) [9]: 12%
- Population Healthy Nuclei (%) [9]: 78%
- Population Hoechst High Intensity Objects (%) [9]: 4%
- Population Membrane Permeable-Phenotype (%) [9]: 1%
- Population Mitochondria Different-Phenotype (%) [9]: 22%
- Population Mitotic Cells (%) [9]: 68%
- Population Normal (%) [9]: 95%
- Population Pyknosed Nuclei (%) [9]: 9%
- Population Tubulin-Different-Phenotype (%) [9]: 16%
- Total Cell Count [9]: 928
- Population Apoptotic (%) [10]: 40%
- Population Fragmented Nuclei (%) [10]: 10%
- Population Healthy Nuclei (%) [10]: 82%
- Population Hoechst High Intensity Objects (%) [10]: 3%
- Population Mitochondria Different-Phenotype (%) [10]: 29%
- Population Mitotic Cells (%) [10]: 60%
- Population Normal (%) [10]: 96%
- Population Pyknosed Nuclei (%) [10]: 6%
- Total Cell Count [10]: 603
- Population Apoptotic (%) [11]: 47%
- Population Fragmented Nuclei (%) [11]: 12%
- Population Healthy Nuclei (%) [11]: 73%
- Population Hoechst High Intensity Objects (%) [11]: 16%
- Population Membrane Permeable-Phenotype (%) [11]: 0%
- Population Mitochondria Different-Phenotype (%) [11]: 74%
- Population Mitotic Cells (%) [11]: 52%
- Population Normal (%) [11]: 83%
- Population Pyknosed Nuclei (%) [11]: 13%
- Population Tubulin-Different-Phenotype (%) [11]: 55%
- Total Cell Count [11]: 538
- Population Apoptotic (%) [12]: 60%
- Population Healthy Nuclei (%) [12]: 70%
- Population Hoechst High Intensity Objects (%) [12]: 21%
- Population Mitochondria Different-Phenotype (%) [12]: 76%
- Population Mitotic Cells (%) [12]: 39%
- Population Normal (%) [12]: 78%
- Population Pyknosed Nuclei (%) [12]: 17%
- Population Tubulin-Different-Phenotype (%) [12]: 52%
- Total Cell Count [12]: 417
